Activity calls are given as the source filed them. No cut-off for these calls is given here.
Experiments:
[1] = tested on: K562; assay: Antiproliferative activity against human K562 cells assessed as reduction in cell viability incubated for 72 hrs by MTT assay; assay type: functional, cell-based; settings: K562, 72 h
Summary of the method: (§1)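 Cells seeded overnight in 96-well plates, then exposed to increasing concentrations (compound dissolved in DMSO, diluted in medium) for the stated time. MTT (5 mg/ml in PBS) added for 15 min, formazan dissolved in DMSO, absorbance read at 544 nm minus 690 nm background. IC50 = concentration giving 50% signal decrease. At least three independent experiments in triplicate.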

[2] = tested on: KYSE-510; assay: Potency index, ratio of cisplatin IC50 to compound IC50 for antiproliferative activity in cisplatin resistant human KYSE-510 cells assessed as reduction in cell viability incubated for 72 hrs by MTT assay; assay type: functional
Summary of the method: (§2)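 Cells seeded in 96-well plates overnight, exposed 72 h to increasing concentrations. MTT (5 mg/ml) added for 15 min, formazan dissolved in DMSO, absorbance read at 544 nm with 690 nm background subtracted. IC50 is the concentration reducing signal by 50%. Three independent experiments in triplicate. CisR sublines made by weekly intermittent cisplatin exposure for 24–30 weeks.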

[3] = tested on: A2780cisR; assay: Antiproliferative activity against human A2780cisR cells assessed as reduction in cell viability incubated for 48 hrs by MTT assay; assay type: functional, cell-based; summary of the method: as §1
[4] = tested on: A2780; assay: Ratio of IC50 for antiproliferative activity in human A2780 cells assessed as reduction in cell viability incubated for 24 hrs by MTT assay to IC50 for antiproliferative activity in human A2780 cells assessed as reduction in cell viability incubated for 72 hrs by MTT assay; assay type: functional
Summary of the method: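 MTT assay as for the viability IC50s (overnight seeding, MTT 15 min, DMSO solubilisation, 544/690 nm), with PXA incubation for 24 h versus 72 h. IC50 is the concentration giving a 50% signal decrease. At least three independent experiments.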

[5] = tested on: A2780cisR; assay: Cell cycle arrest in human A2780cisR cells assessed as accumulation at G1 phase at 1 uM incubated for 24 hrs by propidium iodide staining based flow cytometry (reference value: 68.7%); assay type: functional
Summary of the method: (§3)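 After 24 h exposure, cells washed in ice-cold PBS. About 2 million cells fixed in cold 70% ethanol at −20 °C for at least 24 h. Stained with 0.1% Triton X-100, 200 µg/ml RNase A and 20 µg/ml propidium iodide in PBS, 15 min at 37 °C in the dark. DNA content read by flow cytometry with doublet discrimination. Medium as untreated control, paclitaxel as G2/M control. Three independent experiments.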

[6] = tested on: A2780cisR; assay: Cell cycle arrest in human A2780cisR cells assessed as accumulation at G1 phase at 5 uM incubated for 24 hrs by propidium iodide staining based flow cytometry (reference value: 68.7%); assay type: functional; summary of the method: as §3
[7] = tested on: A2780; assay: Induction of apoptosis in human A2780 cells assessed as accumulation in subG1 phase at 1 uM incubated for 24 hrs by propidium iodide staining based flow cytometry (reference value: 10%); assay type: functional
Summary of the method: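 Cells plated in 24-well plates (about 100,000/well) for one day, then treated 24 h. Where used, caspase inhibitor Q-VD-OPh (20 µM) was added 1 h before. Cells lysed in hypotonic buffer (0.1% sodium citrate, 0.1% Triton X-100, 100 µg/ml propidium iodide) overnight at 4 °C in the dark. Sub-G1 fraction read by flow cytometry. Medium control, cisplatin positive control.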

[8] = tested on: A2780; assay: Induction of apoptosis in human A2780 cells assessed as depolarization of mitochondrial membrane potential incubated for 2 hrs by TMRE staining based flow cytometry; assay type: functional, cell-based
Summary of the method: (§4)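 Cells seeded overnight; complete medium swapped for FBS-free medium just before treatment to avoid TMRE ester cleavage. Exposure to PXA for 1 h, 2 h or 24 h. TMRE staining 20 min, cells collected by trypsinisation, ΔΨm read by flow cytometry. Medium served as negative control, 20 µM CCCP as positive control. Mean ± SEM reported.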

[9] = tested on: A2780cisR; assay: Induction of apoptosis in human A2780cisR cells assessed as depolarization of mitochondrial membrane potential incubated for 1 hr by TMRE staining based flow cytometry; assay type: functional, cell-based; summary of the method: as §4
[10] = tested on: J82; assay: Induction of apoptosis in human J82 cells assessed as depolarization of mitochondrial membrane potential incubated for 1 hr by TMRE staining based flow cytometry; assay type: functional, cell-based; summary of the method: as §4
[11] = tested on: A2780; assay: Induction of apoptosis in human A2780 cells assessed as increase in intracellular calcium level at 10 to 30 uM incubated for 30 mins in presence of 1 mM extracellular calcium by fluorimetry; assay type: functional, cell-based
Summary of the method: (§5)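 Cells seeded in 96-well plates overnight, washed twice with Krebs-HEPES buffer, loaded 1 h at 37 °C in the dark with Oregon Green BAPTA-1 AM (final 3 µM) and Pluronic F-127. Buffer replaced, PXA added, fluorescence at 544 nm recorded for 30 min, with or without 1 mM extracellular Ca2+. Three experiments, mean ± SEM.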

[12] = tested on: A2780cisR; assay: Induction of apoptosis in human A2780cisR cells assessed as increase in intracellular calcium level at 10 to 30 uM incubated for 30 mins in presence of 1 mM extracellular calcium by fluorimetry; assay type: functional, cell-based; summary of the method: as §5
[13] = tested on: A2780cisR; assay: Induction of apoptosis in human A2780cisR cells assessed as increase in activation of caspase 3/7 at 10 uM incubated for 24 hrs by hoechst 33342 staining based fluorescence microscopy (reference value: 0.8%); assay type: functional
[14] = tested on: J82; assay: Induction of apoptosis in human J82 cells assessed as increase in activation of caspase 3/7 at 50 uM incubated for 24 hrs by hoechst 33342 staining based fluorescence microscopy (reference value: 1.1%); assay type: functional
[15] = tested on: A2780cisR; assay: Induction of apoptosis in human A2780cisR cells assessed as decrease in cIAP expression at 5 uM incubated for 24 hrs by proteome profiler analysis; assay type: functional, cell-based
Summary of the method: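 A2780 and A2780CisR cells treated 24 h with 5 µM PXA; apoptosis-related proteins profiled with a human apoptosis antibody array following kit instructions.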

[16] = tested on: A2780cisR; assay: Induction of apoptosis in human A2780cisR cells assessed as plasma membrane damage at 1 to 10 uM incubated for 24 hrs by propidium iodide staining based flow cytometry; assay type: functional, cell-based
Summary of the method: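 Cells exposed to PXA for 24 h, trypsinised, pelleted at 4 °C, stained with 100 µg/ml propidium iodide, diluted in sheath fluid and read by flow cytometry. Positive control was 0.2% Triton X-100 (20 min). Three experiments, mean ± SEM.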

[17] = tested on: J82; assay: Ratio of IC50 for antiproliferative activity in human J82 cells to cisplatin-resistant human J82 cells assessed as reduction of cell viability incubated for 72 hrs by MTT assay; assay type: functional; summary of the method: as §2
[18] = tested on: A2780; assay: Induction of apoptosis in human A2780 cells assessed as decrease in mitochondrial membrane potential at 1 uM incubated for 24 hrs by TMRE staining based flow cytometry; assay type: functional, cell-based
Summary of the method: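 Cells seeded overnight; medium switched to FBS-free just before treatment to avoid TMRE ester cleavage. Exposure 1 h, 2 h or 24 h, then TMRE staining for 20 min. Cells trypsinized, centrifuged at 4 °C and read by flow cytometry. Medium as negative control, 20 µM CCCP as positive control. […]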

[19] = organism: Homo sapiens; assay: Ratio of IC50 for induction of mitochondrial membrane depolarization in human J82 cells to IC50 for induction of mitochondrial membrane depolarization human A2780 cells after 2 hrs by TMRE staining based flow cytometry; assay type: functional, cell-based; summary of the method: as §4

With CC(=O)OC[C@]12Oc3c(-c4ccc(O)c5c4O[C@@]4(COC(C)=O)C(=C(O)C[C@@H](C)[C@H]4OC(C)=O)C5=O)ccc(O)c3C(=O)C1=C(O)C[C@@H](C)[C@H]2OC(C)=O [PHOMOXANTHONE A] as the compound, how does the IC50 [1] read?
The IC50 was 1.86 µM.

What about the “Ratio IC50” value [2] of the same compound?
The value was 2 - 10.

And the IC50 ([3]; read-out: IC50)?
The IC50 was 1.18 µM.

And the IC50 ([3]; read-out: pIC50 (converted))?
Its IC50 is 1.17 µM.

What about the “Ratio IC50” value [4] of the same compound?
The value was 2.5.

What about the Activity [5] of the same compound?
The Activity was 72.7%.

What about the Activity [6] of the same compound?
The Activity was 83.3%.

What about the Activity [7] of the same compound?
Its Activity is 42%.

What about the Activity [8] of the same compound?
Its Activity is “Dose-dependent effect”.

What about the IC50 ([8]; A2780, 2 h) of the same compound?
The IC50 was 0.75 µM.

What about the Activity [9] of the same compound?
The Activity was “Dose-dependent effect”.

What about the IC50 [9] of the same compound?
The IC50 was 1.25 µM.

What about the Activity [10] of the same compound?
The Activity was “Dose-dependent effect”.

And the IC50 ([10]; J82, 1 h)?
Its IC50 is 3.75 µM.

And the Activity [11]?
The Activity was “Active”.

What about the Activity [12] of the same compound?
The Activity was “Active”.

What about the Activity [13] of the same compound?
Its Activity is 71%.

What about the Activity [14] of the same compound?
The Activity was 60%.

And the Activity [15]?
The Activity was “Active”.

And the Activity [16]?
Its Activity is “inactive”.

And the “Ratio IC50” value [17]?
The value was 1.6.

What about the Activity [18] of the same compound?
The Activity was “Active”.

And the Ratio IC50 [19]?
Its Ratio IC50 is 3.
